In ChEMBL document CHEMBL2385045, “Discovery of novel 4-(2-fluorophenoxy)quinoline derivatives bearing 4-oxo-1,4-dihydrocinnoline-3-carboxamide moiety as c-Met kinase inhibitors” (Bioorg Med Chem, 2013) one finds IC50 data, which are given here for 6 molecules.

Bounds are passed on as bounds.

For test [1], the target named is T1, Hepatocyte growth factor receptor (Homo sapiens, UniProt P08581). Briefly: Inhibition of c-Met (unknown origin). In a few lines:
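HTRF kinase assay on plates precoated with 20 µg/mL poly(Glu,Tyr) 4:1. ATP (10 mM solution) in 50 mM HEPES pH 7.0 buffer with DTT, MgCl₂, MnCl₂ and 0.1% NaN₃. Compound in 1% DMSO; reaction started with purified kinase and run 30 min at 25 °C. Inhibition relative to enzyme and no-enzyme controls; IC50 from the inhibition curves.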

Test [2] deals with Platelet-derived growth factor receptor alpha (Homo sapiens, UniProt P16234). Description: Inhibition of PDGFRalpha (unknown origin) using poly (Glu, Tyr) 4:1 as substrate after 30 mins by HTRF assay. In a few lines: (§1)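 HTRF kinase assay on plates precoated with 20 µg/mL poly(Glu,Tyr) 4:1. ATP (10 mM solution) in 50 mM HEPES pH 7.0 buffer with DTT, MgCl₂, MnCl₂ and 0.1% NaN₃. Compound in 1% DMSO; reaction started with purified kinase and run 30 min at 25 °C. Stopped with Streptavidin-XL665 plus TK antibody cryptate and read at 320/615. Inhibition relative to enzyme and no-enzyme controls; IC50 from the inhibition curves.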

Test [3] has as its system SMMC-7721. Description: Cytotoxicity against c-Met-dependent human SMMC7721 cells assessed as growth inhibition after 72 hrs by MTT assay. To be noted: SMMC-7721, 72 h. In kind it is functional, cell-based. In a few lines:
(§2)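 Cells grown in MEM with 10% FBS. About 4×10³ cells/well were seeded and incubated 24 h at 37 °C, 5% CO₂, then exposed to compound for 72 h. MTT was added (terminal 5 µg/mL) for 4 h at 37 °C, and formazan was dissolved in DMSO. IC50 is the mean of three determinations.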
For orientation: Formazan colour is commonly taken as a measure of viable cells.

Test [4] concerns HT-29. Briefly: Cytotoxicity against c-Met-dependent human HT-29 cells assessed as growth inhibition after 72 hrs by MTT assay. To be noted: HT-29, 72 h.
Test [5] in a line: Cytotoxicity against c-Met-independent human H460 cells assessed as growth inhibition after 72 hrs by MTT assay. To be noted: NCI-H460, 72 h.
Test [6] can be described thus: Cytotoxicity against c-Met-dependent human U87MG cells assessed as growth inhibition after 72 hrs by MTT assay. To be noted: U-87 MG. In kind it is functional, cell-based, U-87MG ATCC. In a few lines:
as §2

The target of test [7] is Epidermal growth factor receptor (Homo sapiens, UniProt P00533). Briefly: Inhibition of EGFR (unknown origin) using poly (Glu, Tyr) 4:1 as substrate after 30 mins by HTRF assay. In a few lines: as §1
(Time-resolved FRET reads energy transfer from a long-lived donor to a nearby acceptor.)

The target in test [8] is T1, Hepatocyte growth factor receptor. Briefly: Inhibition of c-Met (unknown origin) using poly (Glu, Tyr) 4:1 as substrate after 30 mins by HTRF assay.
For test [9], the system named is A549. Description: Cytotoxicity against c-Met-dependent human A549 cells assessed as growth inhibition after 72 hrs by MTT assay. To be noted: A549, 72 h.
Test [10] addresses T2, Vascular endothelial growth factor receptor 2 (Homo sapiens, UniProt P35968). Description: Inhibition of VEGFR-2 (unknown origin) using poly (Glu, Tyr) 4:1 as substrate after 30 mins by HTRF assay. In a few lines:
as §1

Test [11] concerns MKN-45. Description: Cytotoxicity against c-Met-dependent human MKN45 cells assessed as growth inhibition after 72 hrs by MTT assay. To be noted: MKN-45, 72 h.
Test [12] addresses Mast/stem cell growth factor receptor Kit (Homo sapiens, UniProt P10721). Description: Inhibition of c-Kit (unknown origin) using poly (Glu, Tyr) 4:1 as substrate after 30 mins by HTRF assay. In a few lines:
as §1

Test [13] addresses T3, Receptor-type tyrosine-protein kinase FLT3 (Homo sapiens, UniProt P36888).
T3 sequence (P36888 whole entry): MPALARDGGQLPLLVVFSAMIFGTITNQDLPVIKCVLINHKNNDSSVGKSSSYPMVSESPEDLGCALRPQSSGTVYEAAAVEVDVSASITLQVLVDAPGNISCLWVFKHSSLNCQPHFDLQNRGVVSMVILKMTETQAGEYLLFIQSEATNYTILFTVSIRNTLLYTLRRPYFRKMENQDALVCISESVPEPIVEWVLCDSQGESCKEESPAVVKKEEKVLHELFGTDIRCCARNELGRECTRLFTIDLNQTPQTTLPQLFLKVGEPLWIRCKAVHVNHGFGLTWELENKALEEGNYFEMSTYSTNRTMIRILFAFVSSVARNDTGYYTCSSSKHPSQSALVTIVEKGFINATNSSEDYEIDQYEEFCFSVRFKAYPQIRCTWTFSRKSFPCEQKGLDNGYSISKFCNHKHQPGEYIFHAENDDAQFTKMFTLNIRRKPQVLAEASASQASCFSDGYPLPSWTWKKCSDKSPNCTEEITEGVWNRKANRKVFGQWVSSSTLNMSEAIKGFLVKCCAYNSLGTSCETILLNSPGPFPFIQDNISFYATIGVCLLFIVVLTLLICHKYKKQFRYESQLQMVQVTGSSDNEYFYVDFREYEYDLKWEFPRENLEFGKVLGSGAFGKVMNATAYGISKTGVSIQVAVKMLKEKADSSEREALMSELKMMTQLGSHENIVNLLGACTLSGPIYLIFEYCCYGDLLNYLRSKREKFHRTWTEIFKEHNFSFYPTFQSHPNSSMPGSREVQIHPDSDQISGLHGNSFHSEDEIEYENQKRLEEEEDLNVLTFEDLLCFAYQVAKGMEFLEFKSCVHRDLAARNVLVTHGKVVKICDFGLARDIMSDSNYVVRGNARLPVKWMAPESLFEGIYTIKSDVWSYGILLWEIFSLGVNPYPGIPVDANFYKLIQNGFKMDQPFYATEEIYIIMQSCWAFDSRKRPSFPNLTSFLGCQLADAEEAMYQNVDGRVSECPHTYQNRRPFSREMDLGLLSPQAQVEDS
Description: Inhibition of Flt-3 (unknown origin) using poly (Glu, Tyr) 4:1 as substrate after 30 mins by HTRF assay. Summed up: as §1

The target of test [14] is T1, Hepatocyte growth factor receptor. Briefly: Inhibition of wild type GST-tagged c-Met kinase domain (1058 to 1365) (unknown origin) expressed in Sf9 cells by HTRF assay.
The target in test [15] is T2, Vascular endothelial growth factor receptor 2. Briefly: Inhibition of VEGFR-2 (unknown origin).

On to `COc1cc2c(Oc3ccc(-c4cnc(Nc5ccccc5)n(C)c4=O)cc3F)ccnc2cc1OCCCN1CCOCC1`, for which, in [1], half-maximal inhibition (IC50) was put at 4.9 nM.

Regarding `COc1cc2c(Oc3ccc(NC(=O)c4nn(-c5ccccc5C(F)(F)F)c5ccccc5c4=O)cc3F)ccnc2cc1OCCCN1CCCC1`, the 50% inhibitory concentration (IC50) in [2] is 27.3 nM; in [3] it was 250 nM; in test [4], 110 nM; in test [5], 55 nM; in test [6], 350 nM; in test [7] it was above 10000 nM. The IC50 came out at 0.59 nM in test [8]; 35 nM in test [9]; 15.4 nM in [10]; 22 nM in test [11]; 3.9 nM in test [12]; 8.5 nM in [13].

In the case of `COc1cc2c(Oc3ccc(NC(=O)c4nn(-c5cccc(C(F)(F)F)c5)c5ccccc5c4=O)cc3F)ccnc2cc1OCCCN1CCCCC1`, the IC50 is 330 nM in [3]; 560 nM in [4]; 1030 nM in test [5]; 1620 nM in [6]; 310 nM in test [9]; 270 nM in test [11].

In the case of `COc1cc2c(Oc3ccc(NC(=O)c4nn(-c5ccc(Cl)cc5)c5ccccc5c4=O)cc3F)ccnc2cc1OCCCN1CCCCC1`, the concentration for half-maximal inhibition (IC50) in test [3] worked out at 330 nM; in test [4], 2120 nM; in test [5] it was 640 nM; in [6] it was 1620 nM; in test [9], 200 nM; in test [11], 230 nM.

In test [14], `COc1cc2c(Oc3ccc(-c4cnc(Cc5ccccc5)n(C)c4=O)cc3F)ccnc2cc1OCCCN1CCOCC1` returned a half-maximal inhibitory concentration (IC50) of 8.9 nM.

Regarding `COc1cc2c(Oc3ccc(NC(=O)N4CCN(c5ccccc5)C4=O)cc3F)ccnc2cc1OCCCN1CCOCC1`, the 50% inhibitory concentration (IC50) in [15] stood at 30 nM.

As a reminder, the IC50 is the concentration that gives 50% inhibition.
